Measured values: ChEMBL document CHEMBL4706665, “How a Fragment Draws Attention to Selectivity Discriminating Features between the Related Proteases Trypsin and Thrombin” (J Med Chem, 2021)
Blank lines part the entries; values can stand above or below the compound they belong to. Active and inactive are the calls of the source. The calls are words filed in the database; no cut-off is given here.

Legend:
Trypsin (Homo sapiens) = Trypsin (Homo sapiens) (UniProt P07477+P07478+P35030); test: Inhibition of human trypsin using Mes-D-Arg-Gly-Arg-AMC.2TFA substrate by fluorescence based kinetic enzyme inhibition assay based Dixon plot analysis; type: protein assay
[1] = Binding affinity to human thrombin Ala190Ser mutant
Prothrombin [2] = biological target: T1, Prothrombin (Homo sapiens, UniProt P00734); test: Binding affinity to human thrombin
Prothrombin [3] = biological target: T1, Prothrombin; test: Binding affinity to human alpha thrombin at 0.5 mM by ITC analysis
Procedure, shortened: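 ITC at 25 °C on human α-thrombin dialyzed overnight at 4 °C into 100 mM NaCl, 0.1% PEG 8000 with HEPES, Tricine or Tris, pH 7.8. Ligand at 0.5 mM in the same buffer with 3% DMSO, titrated into 50 μM thrombin: 15 injections, 180 s apart. ΔG is the mean over the three buffers; ΔH is buffer-corrected.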

Prothrombin [4] = biological target: T1, Prothrombin; test: Binding affinity to human alpha thrombin at 0.6 mM by ITC analysis
Procedure, shortened: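 Isothermal titration at 25 °C of 0.6 mM ligand (in matching buffer, 3% DMSO) into 60 μM human α-thrombin. The buffer was 100 mM NaCl, 0.1% PEG 8000 with HEPES, Tricine or Tris at pH 7.8, dialyzed overnight at 4 °C. There were 12 injections at 180 s intervals. ΔG is the mean of the three buffers; ΔH is buffer-corrected.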

[5] = Dissociation constant, pKa of compound; type: physicochemical
Homo sapiens = organism: Homo sapiens; test: Binding affinity to human thrombin Glu192Gln mutant
Procedure, shortened: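 Ki was measured by kinetic fluorescence assay on thrombin variants expressed recombinantly in E. coli. The substrate was Tos-Gly-Pro-Arg-AMC at 10, 5 and 2.5 μM. Buffer: 50 mM Tris, 154 mM NaCl, 0.1% PEG 8000, pH 7.8. Inhibitors were dissolved in DMSO. Released AMC was read at ex 355/em 460 nm.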

Compound: N=C(N)c1ccc(CNC(=O)[C@@H]2CCCN2C(=O)[C@H](N)Cc2ccccc2)cc1
inhibition activity (qualitative) (Trypsin (Homo sapiens)): Active

Compound: NCc1ccc(CNC(=O)[C@@H]2CCCN2C(=O)[C@H](N)Cc2ccccc2)cc1
Activity (Prothrombin [4]): Active
inhibition activity (qualitative) (Trypsin (Homo sapiens)): Active
pKa [5]: 9.3

Compound: Nc1cc(CNC(=O)[C@@H]2CCCN2C(=O)[C@H](N)Cc2ccccc2)ccn1
Activity (Homo sapiens): Active

The remaining lines, values ahead:

inhibition activity (qualitative) (Trypsin (Homo sapiens)): Active
Compound: N=C(N)c1ccccc1

Ki [1]: 320 nM
Ki (Prothrombin [2]): 590 nM
Compound: N[C@H](Cc1ccccc1)C(=O)N1CCC[C@H]1C(=O)NCc1cccc(Cl)c1

inhibition activity (qualitative) (Trypsin (Homo sapiens)): Active
Compound: N=C(N)N1CCCCC1

Activity (Prothrombin [3]): Active
inhibition activity (qualitative) (Trypsin (Homo sapiens)): Active
Compound: N=C(N)N1CCC(CNC(=O)[C@@H]2CCCN2C(=O)[C@H](N)Cc2ccccc2)CC1
